Test results: ChEMBL document CHEMBL1125911, “Synthesis and biological activity of new HMG-CoA reductase inhibitors. 3. Lactones of 6-phenoxy-3,5-dihydroxyhexanoic acids” (J Med Chem, 1991)

Assays:
[1] = tested on: Oryctolagus cuniculus; test: Tested in vivo for hypocholesterolemic activity by measuring its ability to decrease serum total cholesterol, after oral administration of 10 mg/kg body wt. per day in normolipidemic NZW rabbits; type: functional
Method in brief: (§1)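 NZW rabbits (n = 5 or 6) dosed orally daily for 10 days. Serum total cholesterol reported as % change versus control. For 20 mg/kg, that dose was given on days 11-20 after 10 mg/kg, with the value read on day 20. Error given as SEM.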

[2] = tested on: Rattus norvegicus; test: In vivo inhibition of hepatic cholesterol de novo synthesis in rat after oral administration of 5 mg/kg dose; type: functional
[3] = species: Rattus norvegicus; test: Potency relative to mevinolin was determined with respect to IC50. […]; type: functional
[4] = tested on: Oryctolagus cuniculus; test: Tested in vivo for hypocholesterolemic activity by measuring its ability to decrease serum total cholesterol, after oral administration of 50 mg/kg body wt. per day in normolipidemic NZW rabbits; type: functional; method in brief: as §1
[5] = molecular target: T1, 3-hydroxy-3-methylglutaryl-coenzyme A reductase (Homo sapiens, UniProt P04035); test: Inhibition of the incorporation of sodium [14C]acetate into cholesterol in HEP G2 cells.; type: functional, cell-based, HepG2
T1 sequence (P04035 whole entry): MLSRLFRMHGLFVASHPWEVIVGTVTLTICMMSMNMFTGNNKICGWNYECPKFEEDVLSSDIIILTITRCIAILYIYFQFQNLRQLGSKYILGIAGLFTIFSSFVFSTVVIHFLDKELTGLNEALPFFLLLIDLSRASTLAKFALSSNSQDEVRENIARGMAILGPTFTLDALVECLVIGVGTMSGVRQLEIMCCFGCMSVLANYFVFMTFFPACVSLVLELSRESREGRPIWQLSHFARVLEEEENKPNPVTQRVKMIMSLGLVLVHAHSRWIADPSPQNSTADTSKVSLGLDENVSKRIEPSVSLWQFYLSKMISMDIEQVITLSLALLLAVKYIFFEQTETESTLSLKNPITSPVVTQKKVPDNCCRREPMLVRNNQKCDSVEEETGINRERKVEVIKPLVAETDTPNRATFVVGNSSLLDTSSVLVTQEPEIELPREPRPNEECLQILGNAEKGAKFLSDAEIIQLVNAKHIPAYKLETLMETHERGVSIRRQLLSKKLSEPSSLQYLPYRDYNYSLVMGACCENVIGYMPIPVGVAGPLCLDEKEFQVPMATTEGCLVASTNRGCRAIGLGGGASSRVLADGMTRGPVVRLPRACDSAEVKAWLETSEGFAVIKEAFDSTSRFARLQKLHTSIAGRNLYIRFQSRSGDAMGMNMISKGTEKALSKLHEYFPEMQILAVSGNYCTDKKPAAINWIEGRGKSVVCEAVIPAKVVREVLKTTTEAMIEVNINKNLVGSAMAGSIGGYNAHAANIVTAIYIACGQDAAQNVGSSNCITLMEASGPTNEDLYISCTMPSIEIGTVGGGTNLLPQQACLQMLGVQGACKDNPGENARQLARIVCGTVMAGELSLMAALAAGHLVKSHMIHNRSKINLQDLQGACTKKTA

[6] = molecular target: T2, 3-hydroxy-3-methylglutaryl-coenzyme A reductase (Homo sapiens) (UniProt P04035); test: Inhibition of HMG-CoA reductase compared to mevinolin.; type: functional
T2 sequence (whole entry): T1 sequence (P04035 whole entry)
Method in brief: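 Solubilized, partially purified rat liver HMG-CoA reductase. IC50 from four or five inhibitor concentrations. Relative potency compared IC50 with mevinolin (set to 100), corrected for molecular weight.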

[7] = species: Sus scrofa; test: In vitro inhibition of Cu2+ catalyzed LDL oxidation; type: functional
Method in brief: (§2)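 Porcine plasma LDL isolated by sequential ultracentrifugation (density 1.019-1.063 g/mL), dialysed against PBS pH 7.4, then diluted to 0.1 mg/mL protein. Preincubated 1 h at 37 °C under N2 with compound in ethanol. Oxidised with 5 μM Cu2+ for 2 h at 37 °C in air. Fluorescence read at ex 365/em 430 nm.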

[8] = species: Sus scrofa; test: Compound was tested for inhibition of Cu2+ catalyzed LDL oxidation and the potency relative to terbufucine was determined; type: functional; method in brief: as §2
[9] = tested on: Oryctolagus cuniculus; test: Tested in vivo for hypocholesterolemic activity by measuring its ability to decrease serum total cholesterol, after oral administration of 5 mg/kg body wt. per day in normolipidemic NZW rabbits; type: functional; method in brief: as §1
[10] = species: Rattus norvegicus; test: In vitro inhibition of microsomal lipid peroxidation at 10e-5 M conc.; type: functional
Method in brief: (§3)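 Rat liver microsomes in 50 mM Tris-HCl pH 7.4 with 100 mM KCl and 6.0 mM MgCl2, final protein 0.4 mg/mL. Peroxidation was started with ADP (2 mM)/FeCl3 (10 μM) plus an NADPH-regenerating system. Incubation 30 min at 37 °C with shaking. Thiobarbituric acid reactive substances were read at 535 nm.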

[11] = species: Rattus norvegicus; test: Compound was tested for inhibition of microsomal lipid peroxidation and the potency relative to terbufucine was determined; type: functional; method in brief: as §3
[12] = molecular target: T3, 3-hydroxy-3-methylglutaryl-coenzyme A reductase (Rattus norvegicus, UniProt P51639); test: In vitro inhibition of HMG-CoA reductase in solubilized rat liver.
T3 sequence (P51639 whole entry): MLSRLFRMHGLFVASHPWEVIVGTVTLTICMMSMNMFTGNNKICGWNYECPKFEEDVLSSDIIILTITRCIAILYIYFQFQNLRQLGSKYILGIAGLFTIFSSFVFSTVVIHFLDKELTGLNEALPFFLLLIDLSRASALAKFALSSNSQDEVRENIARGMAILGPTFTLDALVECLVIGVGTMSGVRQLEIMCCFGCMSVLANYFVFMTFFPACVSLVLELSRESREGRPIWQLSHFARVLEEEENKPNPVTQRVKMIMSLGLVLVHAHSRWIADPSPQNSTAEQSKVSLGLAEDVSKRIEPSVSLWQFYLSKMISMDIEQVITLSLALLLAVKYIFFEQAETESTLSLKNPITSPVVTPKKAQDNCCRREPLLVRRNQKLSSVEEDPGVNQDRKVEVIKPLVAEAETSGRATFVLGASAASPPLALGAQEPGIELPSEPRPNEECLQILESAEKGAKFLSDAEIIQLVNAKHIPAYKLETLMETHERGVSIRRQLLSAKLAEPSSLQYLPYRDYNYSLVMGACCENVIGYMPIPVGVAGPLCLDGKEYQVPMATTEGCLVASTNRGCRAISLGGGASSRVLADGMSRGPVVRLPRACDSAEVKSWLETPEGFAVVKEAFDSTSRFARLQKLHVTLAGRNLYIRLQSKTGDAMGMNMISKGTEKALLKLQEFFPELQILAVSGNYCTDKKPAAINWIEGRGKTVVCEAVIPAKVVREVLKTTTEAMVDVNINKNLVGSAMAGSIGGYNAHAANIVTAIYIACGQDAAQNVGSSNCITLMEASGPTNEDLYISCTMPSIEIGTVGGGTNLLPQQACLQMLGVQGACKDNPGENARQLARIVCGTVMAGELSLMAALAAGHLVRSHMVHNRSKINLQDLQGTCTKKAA

[13] = species: Sus scrofa; test: In vitro inhibition of Cu2+ catalyzed LDL oxidation at 10e-5 M conc.; type: functional; method in brief: as §2
[14] = tested on: Rattus norvegicus; test: Compound was tested for effect on body weight after oral administration of 100 mg/kg in male rats.; type: functional
Method in brief: (§4)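 Male HOE:WISKf (SPF 71) rats, initial body weight over 180 g, n = 10 per group, dosed once daily in the morning by gavage in polyethylene glycol 400 for 7 days; controls received vehicle. Fasted after last dose, bled retroorbitally 24 h later under mild ether. Liver and body weight recorded. Pooled group serum was ultracentrifuged into VLDL (<1.006), LDL (1.006-1.04) and HDL (1.04-1.21). Values are % change versus control.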

[15] = tested on: Rattus norvegicus; test: Compound was tested for effect on liver weight after oral administration of 100 mg/kg in male rats.; type: functional; method in brief: as §4
[16] = tested on: Rattus norvegicus; test: Compound was tested for effect on serum HDL after oral administration of 100 mg/kg in male rats; type: functional; method in brief: as §4
[17] = tested on: Rattus norvegicus; test: Compound was tested for effect on serum LDL after oral administration of 100 mg/kg in male rats; type: functional; method in brief: as §4
[18] = tested on: Rattus norvegicus; test: Compound was tested for effect on serum VLDL after oral administration of 100 mg/kg in male rats; type: functional; method in brief: as §4
[19] = species: Rattus norvegicus; test: In vitro inhibition of microsomal lipid peroxidation; type: functional; method in brief: as §3

SMILES	Cholesterol [2]	Relative potency [3]	IC50 [7]	Relative potency [8]	inhibition [10]	Relative potency [11]	further results
CC(C)c1cc(C(C)(C)C)cc(-c2ccc(F)cc2)c1OCC1C[C@@H](O)CC(=O)O1 (stereo not given in full)	95.7%	6	–	–	–	–	Change [1]: -15%
Cc1cc(Cl)cc(CCCOc2ccc(Cl)cc2)c1OCC1C[C@@H](O)CC(=O)O1 (stereo not given in full)	25.2%	87	–	–	–	–	Change [4]: -2%
Cc1cc(C)c(OCC2C[C@@H](O)CC(=O)O2)c(C(c2ccc(F)cc2)c2ccc(F)cc2)c1 (stereo not given in full)	71.6%	33	–	–	–	–	Change [4]: -19%
CC(=O)[O-].CC(C)c1c(OC[C@@H](O)C[C@@H](O)CC(=O)[O-])c(C(C)C)c(C(C)C)c(O)c1-c1ccc(F)cc1.[Na+].[Na+]	–	–	6000 nM	2	< 10%	< 0.1	IC50 [5]: 4.1 nM; Relative potency [6]: 1200; Change [9]: -12%
CC(C)c1cc(Sc2ccc(F)cc2)cc(-c2ccc(F)cc2)c1OCC(O)C[C@@H](O)CC(=O)[O-].[Na+] (stereo not given in full)	–	–	> 10000 nM	0.1	< 10%	< 0.1	IC50 [12]: 6 nM; IC50 [5]: 0.5 nM; Relative potency [6]: 10000; inhibition at 10 µM [13]: 41%; Change [9]: -46%
O=C1C[C@H](O)CC(COc2c(Cl)cc(Cl)cc2C(c2ccc(F)cc2)c2ccc(F)cc2)O1 (stereo not given in full)	65.6%	40	–	–	–	–	–
CCOC(=O)C(C)(C)Oc1ccc(Cl)cc1 [CLOFIBRATE]	–	–	–	–	–	–	Change [14]: 8%; Change [15]: 15%; Change [16]: -29%; Change [17]: -19%; Change [18]: -40%
CC(=O)Oc1c(-c2ccc(F)cc2)c(C(C)C)c(O)c(C(C)C)c1C(C)C	–	–	150 nM	73	98%	4	IC50 [19]: 2800 nM
CC(=O)Oc1c(C(C)C)c(-c2ccc(F)cc2)c(O)c(C(C)C)c1C(C)C	–	–	–	–	83%	2	IC50 [19]: 4800 nM
